Compound activity (PubChem)
In the library only some 0.9% were active in any assay of this set; here they are far more common.
RGS16-Gao HTS: modulates binding between human RGS16 and Galphao. bead-based flow cytometry RGS16-Galphao binding, fluorescence; actives lie on both sides. binding response (% of control), % at 10 µM. hit rate 0.38% among 220,000. AID 1441;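 further: Galphao activated by GDP with aluminum fluoride before binding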
ABCG2 inh: inhibitors of human ABCG2 transporter, ABCB1 counter-screen. hit rate 0.1% among 190,000. IgMXP3 cells, JC-1 efflux, flow cytometry. inhibition, % at 6.6 µM. Q9UNQ0;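 active means inhibition above 80%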
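Test system: IgMXP3 (ABCG2) plus far-red-tagged CCRF-Adr (ABCB1) cells / Amount: 3 million cells/mL in well / Reagent: JC-1 transporter substrate / Timing: 10 min compound exposure, 25 °C / Signal: flow cytometry, 530 nm JC-1 signal / Read-out: percent efflux inhibition, scaled nicardipine 100% to DMSO 0% / Benchmarks: nicardipine as high control, DMSO as low control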
RGS4-Gao reg: modulates binding of RGS4 to human Galphao; P09471; binding response (% of control), % at 10 µM; Multiplexed bead flow cytometry; actives lie on both sides; hit rate 0.33% among 220,000; in the data active means binding response below about 49% or above about 150%; inactive means in between;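 further: fluorescent Galphao activated with aluminum fluoride binding bead-coupled RGS4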
RGS8-Gao: regulators of human RGS8-Galphao interaction; multiplexed bead flow cytometry, RGS8-Galphao binding; actives lie on both sides; response (percent of control binding), % at 10 µM; hit rate 0.34% among 220,000; in the data active means response below about 60% or above about 140%; inactive means in between;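 further: Galphao activated as the GDP aluminium fluoride complex binding bead-coupled RGS8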
RGS7-Gao: human RGS7-Galphao interaction regulation; P09471; Multiplexed bead flow cytometry, RGS7-Galphao binding; actives lie on both sides; binding response (% of control), % at 10 µM; hit rate 0.35% among 220,000; AID 1439; in the data active means binding response below about 49% or above about 150%; inconclusive means no clear call, values can overlap the other calls; inactive means in between;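 further: fluorescent Galphao held in activated GDP-AlF4 state binding bead-coupled RGS7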
ABCB1 inh: blocks JC-1 efflux by human ABCB1 transporter | P08183 | CCRF-Adr cells, flow cytometry | inhibition, % at 6.6 µM | hit rate 0.067% among 190,000; in the data active means inhibition above about 40%;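 further: higher value means more JC-1 retained so stronger ABCB1 efflux block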
RGS-Gao: modulates binding between human RGS4 and Galphao | multiplexed bead flow cytometry, RGS–Galpha-o binding | RGS4–Galpha-o binding response, % at 10 µM | shares compounds with RGS16-Gao HTS | AID 1504 | hit rate 99% among 1,600;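 further: fluorescently labeled Galpha-o bound to GDP with aluminium fluoride binding biotinylated RGS beads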
Avidin counter: biotin-avidin bead binding disruption counter-screen. 1,700 tested, under 10 active. shares compounds with RGS16-Gao HTS. AID 1783. inhibition, % at 10 µM. streptavidin beads, fluorescein-biotin binding, flow cytometry;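 active means inhibition above 50%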;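 further: median green fluorescence of gated singlet beads compared with DMSO control wells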
RGS8-Gao single: confirmation of regulators of human RGS8-Galphao interaction | shares compounds with RGS16-Gao HTS | bead-based flow cytometry RGS8-Galphao binding, fluorescence; actives lie on both sides | binding response (% of control), % at 10 µM | hit rate 3% among 1,700; in the data active means binding response below about 72% or above about 130%; inactive means in between;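 further: Galphao activated as GDP AlF4 complex before binding bead RGS8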
RGS7-Gao single: confirmation of regulators of human RGS7-Galphao interaction. shares compounds with RGS16-Gao HTS. bead-based flow cytometry RGS7-Galphao binding; actives lie on both sides. response (percent of control binding), % at 10 µM. hit rate 7.8% among 1,700; in the data active means response below about 75% or above about 130%; inactive means in between;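 further: fluorescent Galphao activated with GDP and aluminum fluoride binding bead-coupled RGS7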
RGS16-Gao single: RGS16-Galphao interaction regulation, single point confirmation; shares compounds with RGS16-Gao HTS; bead-based flow cytometry, RGS16-Galphao binding; actives lie on both sides; response (% of control binding), % at 10 µM; hit rate 4% among 1,700; in the data active means response below about 74% or above about 130%; inactive means in between;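 further: Galphao activated as the GDP aluminium fluoride complex binding bead-coupled RGS16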
RGS4-Gao single: confirmation of regulators of human RGS4-Galphao interaction | shares compounds with RGS16-Gao HTS | RGS4-Galphao binding, multiplexed bead flow cytometry; actives lie on both sides | binding response (% of control), % at 10 µM | hit rate 4% among 1,700 | AID 1840; in the data active means binding response below about 74% or above about 130%; inactive means in between
RGS19-Gao single: confirmation of regulators of human RGS19-Galphao interaction; response (percent of control binding), % at 10 µM; AID 1841; hit rate 5% among 1,700; bead-based flow cytometry RGS19-Galphao binding; actives lie on both sides; shares compounds with RGS16-Gao HTS; in the data active means response below about 50% or above about 160%; inactive means in between
Of the large screens only hits and unclear results are named; the others gave an inactive call (follow-up assays come after a bar, where shown); ! = not confirmed by another sample; [ ] = remark or other dose. Unless noted, how the calls were made is not given here.

O=C1CN=C(c2ccc(Br)cc2)c2c(sc3c2CCCC3)N1CCN1CCCCC1	none
Cn1nc(-c2ccc(OCC(=O)N3CCN(Cc4ccccc4)CC3)cc2)c2ccccc2c1=O	RGS4-Gao reg 35!, RGS7-Gao 42! | Avidin counter inactive | RGS8-Gao single inactive | RGS7-Gao single inactive | RGS16-Gao single inactive | RGS4-Gao single inactive | RGS19-Gao single inactive
O=C1NC(=O)N(CC2CCCO2)C(=O)/C1=C/c1cccs1 (centres undefined)	RGS4-Gao reg 184.9[activator], RGS7-Gao inconclusive (no result: ABCG2 inh, ABCB1 inh) | Avidin counter inactive | RGS8-Gao single inactive | RGS7-Gao single inactive | RGS16-Gao single inactive | RGS4-Gao single inactive | RGS19-Gao single inactive
CCC(=O)N1CC(=O)Nc2ccc(Cl)cc2C1c1ccc(F)cc1 (centres undefined)	none
CC1CN=C(NCc2ccc(F)cc2)S1 (centres undefined)	none
CC(=O)CC(=O)C1C(=O)N(C)C(=O)N(C)C1=O	none
O=C1NC(=O)N(C2CCCCC2)C(=O)C1C1c2ccccc2C(=O)N1Cc1ccccc1 (centres undefined)	none
Cn1cccc1CN1CCN(C(=O)COc2ccccc2)CC1	none
OC(CCNCCc1c[nH]c2ccccc12)C(F)(F)Cl (centres undefined)	none
COCCNC(=O)c1ccc(N2CC3CC(C2)c2cccc(=O)n2C3)c([N+](=O)[O-])c1 (centres undefined)	none
O=c1[nH]c(=O)n(Cc2ccc(F)cc2)c(O)c1C=NCCCn1ccnc1	none
C1=C(c2c[nH]c3ccccc23)CCNC1	RGS4-Gao reg 166.5[activator], RGS7-Gao 151.4[activator] | Avidin counter inactive | RGS8-Gao single inactive | RGS7-Gao single 135.5[activator] | RGS16-Gao single inactive | RGS4-Gao single inactive | RGS19-Gao single inactive
CCSC1=NN1c1cc(C)nc(N)n1	RGS7-Gao inconclusive (no result: ABCG2 inh, ABCB1 inh)
BrCC1C[n+]2c(SCc3ccccc3)nc3sc4c(c3c2O1)CCCC4 (centres undefined)	RGS16-Gao HTS 221.4[activator], RGS4-Gao reg 248.6[activator], RGS7-Gao inconclusive (no result: ABCG2 inh, ABCB1 inh) | Avidin counter inactive | RGS8-Gao single inactive | RGS7-Gao single inactive | RGS16-Gao single inactive | RGS4-Gao single inactive | RGS19-Gao single inactive
COC(=O)C1=CCCN(C)C1	RGS16-Gao HTS 13, RGS4-Gao reg 16, RGS8-Gao 21, RGS7-Gao 5.1 | Avidin counter inactive | RGS8-Gao single inactive | RGS7-Gao single inactive | RGS16-Gao single inactive | RGS4-Gao single inactive | RGS19-Gao single inactive
CN1C(=O)NC(=O)/C(=C/c2ccc([N+](=O)[O-])o2)C1=O	RGS8-Gao 58, RGS7-Gao inconclusive (no result: ABCG2 inh, ABCB1 inh) | RGS-Gao 88
COP(=O)(OC)C1(O)C(=O)Nc2ccc(Br)cc21 (centres undefined)	none
O=P(Oc1ccccc1)(Oc1ccccc1)C(Nc1ccccc1)c1ccccc1 (centres undefined)	RGS8-Gao 53 | RGS-Gao 68 | Avidin counter inactive | RGS8-Gao single inactive | RGS7-Gao single inactive | RGS16-Gao single inactive | RGS4-Gao single inactive | RGS19-Gao single inactive
CCN(CC)c1ccc(/C=C2/C(=O)NC(=O)N(CC3CCCO3)C2=O)cc1 (centres undefined)	none
Nc1c2c(nc3sc4c(c13)CCCCC4)CCCC2	none
O=c1[nH]c(=O)n(Cc2ccc(F)cc2)c(O)c1C=NCCCO	RGS7-Gao 156[activator] | RGS-Gao 110 | Avidin counter inactive | RGS8-Gao single inactive | RGS7-Gao single inactive | RGS16-Gao single inactive | RGS4-Gao single inactive | RGS19-Gao single inactive
CC(=O)N1CC(=O)Nc2ccc(Cl)cc2C1c1ccc(F)cc1 (centres undefined)	RGS16-Gao HTS 10.9, RGS4-Gao reg 25.4, RGS8-Gao 14.8, RGS7-Gao 18.9 | Avidin counter inactive | RGS8-Gao single inactive | RGS7-Gao single inactive | RGS16-Gao single inactive | RGS4-Gao single inactive | RGS19-Gao single inactive
CC(=NCC1CCCO1)c1c(O)n(C)c(=O)n(C)c1=O (centres undefined)	RGS16-Gao HTS -18, RGS4-Gao reg -9.3, RGS8-Gao 54, RGS7-Gao 31 | Avidin counter inactive | RGS8-Gao single inactive | RGS7-Gao single inactive | RGS16-Gao single inactive | RGS4-Gao single inactive | RGS19-Gao single inactive
CC(C)NS(=O)(=O)c1ccc(OCC(=O)N2CCN(C)CC2)cc1	RGS8-Gao 185.5[activator] | RGS-Gao 134.3
